# Compound activity as filed in PubChem BioAssay.
# CHOP inh: inhibitors of CHOP induction in ER stress response | CHO-K1 CHOP-promoter luciferase, tunicamycin-induced, 15-18 h | AID 2732 | inhibition, % at 10 µM | 220,000 tested, 3.8% active;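 active means compounds that reduced the stress-induced luciferase reporter signal by more than about 70% of percent inhibition, limit read from the data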;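 further: 0% = tunicamycin plus vehicle and 100% = wells without tunicamycin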
# PKD1 kinase inh: blocks activity of human protein kinase D1; Q15139; PKD1 kinase fluorescence polarization assay; inhibition, % (test concentration not listed); 200,000 tested, 0.056% active; AID 797
# Target sequence (Q15139 whole entry, looked up): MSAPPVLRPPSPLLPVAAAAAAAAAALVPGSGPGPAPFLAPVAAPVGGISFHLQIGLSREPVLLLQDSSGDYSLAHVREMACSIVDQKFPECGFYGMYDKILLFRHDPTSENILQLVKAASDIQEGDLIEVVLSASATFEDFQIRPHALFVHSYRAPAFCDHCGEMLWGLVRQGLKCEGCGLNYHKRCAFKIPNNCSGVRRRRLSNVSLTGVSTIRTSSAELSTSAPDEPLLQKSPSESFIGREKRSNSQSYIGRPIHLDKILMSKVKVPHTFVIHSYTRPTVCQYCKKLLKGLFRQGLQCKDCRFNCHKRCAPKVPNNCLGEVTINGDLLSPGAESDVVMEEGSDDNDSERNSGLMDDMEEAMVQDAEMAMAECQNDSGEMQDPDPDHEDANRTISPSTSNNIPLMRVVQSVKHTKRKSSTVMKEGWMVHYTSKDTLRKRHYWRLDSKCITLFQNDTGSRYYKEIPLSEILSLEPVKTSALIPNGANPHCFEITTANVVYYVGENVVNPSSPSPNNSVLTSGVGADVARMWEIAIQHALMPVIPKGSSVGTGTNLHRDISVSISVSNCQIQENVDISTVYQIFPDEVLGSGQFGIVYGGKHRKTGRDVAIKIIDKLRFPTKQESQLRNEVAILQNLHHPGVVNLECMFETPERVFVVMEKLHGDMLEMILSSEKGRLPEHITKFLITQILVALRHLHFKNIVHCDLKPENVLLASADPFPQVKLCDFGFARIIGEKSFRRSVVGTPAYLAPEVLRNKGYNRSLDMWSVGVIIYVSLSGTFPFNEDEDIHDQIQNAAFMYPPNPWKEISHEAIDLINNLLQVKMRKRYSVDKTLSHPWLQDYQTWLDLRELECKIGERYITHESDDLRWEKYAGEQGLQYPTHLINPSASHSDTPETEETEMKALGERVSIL
# Arbovirus anti: antivirals against arbovirus infection; AID 1251; arbovirus infection cell-based antiviral screen; inhibition, % at 10 µM; 200,000 tested, 0.37% active; in the data active means inhibition above about 30%
# Lmaj promast: inhibitors of Leishmania major promastigote growth; 200,000 tested, 9% active; inhibition, % at 10 µM; Leishmania major promastigotes, resazurin fluorescence viability;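 further: promastigotes grown with compound for 44 hours at 28 °C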
# Wee1 stabilizer: human Wee1 degradation inhibition, primary screen | AID 1321 | 220,000 tested, 1.2% active | HeLa Luc-Wee1K328M stability, luciferase luminescence; 100% = proteasome inhibitor MG132 effect | reporter increase, % at 5 µM;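 active means activation above the mean of all tested compounds plus 3 SD, set per screening run, cut at about 8.8% in these data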;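 further: cells exposed to compound for 20 h before luminescence read; 0% = DMSO alone and 100% = MG132 at 30 µM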
# Rad51 HR inh: blocks human Rad51 in homologous recombination | Q06609 | hRad51 DNA strand exchange, fluorescence dequenching | inhibition, % at 10 µM | 200,000 tested, 0.085% active | AID 1385;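 active means inhibition above 40% at the single screening dose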;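 further: 0% = DMSO control wells and 100% = blanks with heterologous ssDNA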
#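 System: human Rad51 nucleoprotein filaments preassembled on unlabelled ssDNA. Reagent: labelled 47-mer dsDNA for strand exchange. Schedule: 30-min compound preincubation and 15-min exchange, both room temperature. Measured by: FRET fluorescence dequenching, excitation 485 nm, emission 520 nm. Read-out: Fluorescence-based percent inhibition, control- and blank-normalised. Benchmarks: plate controls and plate blanks.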
# * marks the source's active call; other numbers are inactive results; x = not tested or not shown. Hits are enriched below; roughly 12% of the tested compounds scored in any of these assays. Unless noted, no stated cut-off is given here; in the data, active means inhibition above about 50%; inactive means the rest.
SMILES,CHOP inh,PKD1 kinase inh,Arbovirus anti,Lmaj promast,Wee1 stabilizer,Rad51 HR inh
CCCCC[n+]1cccc2c3ccccc3ccc21,0,-2,-1,100*,-2,-2
Cc1nc(N(C)C)c2sc(=S)n(Cc3ccccc3)c2n1,33,8,-1,1,-1,x
O=C(c1ccc(CN2CCOCC2)cc1)N1CCC(Cc2ccccc2)CC1,10,3,-6,87*,0,-8
Cc1cc[n+](C(C)C(=O)c2ccc(-c3ccccc3)cc2)cc1 (stereo unspecified),5,-2,1,90*,-3,9
c1cncc(CNc2ccc3c(c2)OCO3)c1,-19,4,-6,52*,-1,13
COC(=O)c1sccc1NC(=O)C1CCCCC1C(=O)O (stereo unspecified),8,3,6,-7,4,-10
COCCCn1c(SCC(=O)Nc2ccc(C(=O)OC)cc2)nc2ccccc2c1=O,14,-20,-4,89*,-1,0
C1CCN(c2nc(N3CCCCC3)nc(N3CCNCC3)n2)CC1,32,-6,-47,68*,1,1
Cc1ccc(NC2Sc3ccccc3NC2=O)cc1Cl (stereo unspecified),6,x,x,x,-1,-4
Cc1cccc(N2CCN(C(=O)c3ccc(NS(=O)(=O)c4c(C)noc4C)cc3)CC2)c1C,47,-8,16,97*,2,0
COc1ccc(C(=O)NC(=S)Nc2ccc(Cc3ccncc3)cc2)cc1,-3,1,-7,8,-3,1
CN(C)Cc1cnc2ccc(Cl)cn12,-13,-8,-4,0,2,-4
O=C(Cn1nnc2ccccc21)NNC(=S)NC1CCCCC1,0,-4,6,-4,-1,31
Cc1ccc(C(C)(C)C)c(OCCCn2ccnc2)c1,-8,3,-3,43,-1,x
Clc1ccc(OCc2nnc(SCc3nc4ccccc4[nH]3)n2Cc2ccco2)cc1,81*,-6,-4,9,-2,-2
CCOC(=O)c1ccc(NC(=O)CN2C(=O)CSC(C)C2=O)cc1 (stereo unspecified),3,-3,7,0,-3,-2
O=C(CSc1nc(-c2ccco2)cc(C(F)(F)F)n1)NCCc1ccccc1,57,1,-13,6,1,5
CCOC(=O)c1cnn(-c2cc(C)nc3c(-c4ccc(Cl)cc4)c(C)nn23)c1N,84*,1,0,1,-1,-8
O=C(COc1ccccc1[N+](=O)[O-])Nc1ccccc1N1CCCC1,50,-9,-16,5,1,-34
O=C1CC(c2ccc(F)cc2)Sc2nc(C34CC5CC(CC(C5)C3)C4)nn21 (stereo unspecified),49,5,-11,1,-2,31
CCc1c(C)c(C#N)c2nc3ccccc3n2c1NCC1CCCO1 (stereo unspecified),4,4,-5,68*,0,0
COc1ccc(Nc2c3c(nc4ccccc24)CCCC3)cc1OC,-7,-6,-5,88*,2,-3
COc1cccc(/C=N/Nc2ncnc(N)c2[N+](=O)[O-])c1OC,30,-10,-3,-2,-1,-2
Nc1c(S(=O)(=O)c2cc(Cl)ccc2Cl)c2nc3ccccc3nc2n1CCN1CCOCC1,10,-1,-13,80*,-2,-1
COC(=O)c1cc(NS(=O)(=O)c2ccc(NC(C)=O)cc2)ccc1Cl,-2,x,x,x,-1,-19
SMILES,CHOP inh,PKD1 kinase inh,Arbovirus anti,Lmaj promast,Wee1 stabilizer,Rad51 HR inh
COC(=O)C1CCN(CC(=O)Nc2ccccc2Sc2ccccc2)CC1,67,3,11,52*,-4,6
CN(Cc1ncc[nH]1)Cc1cn(-c2ccccc2)nc1-c1ccc2c(c1)OCO2,3,x,x,x,-1,-5
Cc1cc(C)c(C)c(S(=O)(=O)N2CCN(CC(=O)c3c(N)n(Cc4ccccc4)c(=O)n(C)c3=O)CC2)c1C,38,-1,-27,99*,4,-5
CCCOc1ccc2ccccc2c1/C=N/n1c(C)nnc1-n1nc(C)cc1C,x,-9,-5,51*,8,3
CC(C)C(=O)Nc1ccc(N2CCCC2)c(Cl)c1,-15,-5,9,0,-2,-3
CCOC(=O)CN1C(=O)N[C@@H](c2ccco2)C(C(C)=O)=C1C,x,x,x,x,x,0
COC(=O)C1=C2SCC(=O)N2C(N)=C(C#N)C1,11,x,x,x,12*,-16
CC1CCC2C(=O)N(c3ccc(C(=O)NCc4ccccc4)cc3)C(=O)C2C1 (stereo unspecified),39,-14,2,-10,-3,1
Cc1cc(C)n(CCOC(=O)c2sc3ccccc3c2Cl)n1,74*,4,1,-2,1,14
COc1ccc(-c2nc(CN3CCN(c4cc(C)nc(C)c4)CC3)c(C)o2)c2ccccc12,31,3,-35,100*,1,11
COc1cc(OC)cc(C(=O)NCCCN2CCOCC2)c1,18,2,19,-1,1,-3
COCCNC(=O)/C(C#N)=c1\s/c(=C\c2ccccc2OC(F)F)c(=O)n1Cc1ccccc1,95*,1,-2,-6,2,x
O=C(Nc1cccc([N+](=O)[O-])c1)c1ccc2ccccc2c1O,58,x,x,x,3,17
COc1ccc(-n2c(C)cc(-c3csc(N)n3)c2C)cc1,63,-4,-13,-2,0,x
CC(C)N1C(=O)CSC1c1ccc(Br)cc1 (stereo unspecified),12,-6,7,-6,-3,0
O=C(Nc1ccccc1)C1=C[C@H](C2CCCCC2)C[C@H](OCCCCO)O1,x,x,x,x,x,-5
O=C(Cn1nnc(-c2ccccc2)n1)OCc1ccccc1,76*,-5,-4,-5,-1,-4
CCC(NC(=O)c1ccccc1NC(=O)c1ccccc1)C(=O)NNC(=O)c1cccnc1 (stereo unspecified),6,x,x,x,1,19
CC(=O)N(c1ccc(C)cc1)c1nc(C)cc(C)c1C#N,-12,x,x,x,-2,-20
O=C(NCc1ccc(F)cc1)C(Cc1ccccc1)NS(=O)(=O)c1cccs1 (stereo unspecified),1,0,-1,100*,-1,-1
COc1cc(OC)c(/C=N/NC(=O)c2ccc(Cn3nc([N+](=O)[O-])cc3C)cc2)c(OC)c1,21,x,x,x,-3,8
CCN1C(=O)/C(=C/C=C2/Sc3ccccc3N2CCO)SC1=S,25,-3,-13,1,-1,-6
Cc1cc(C)cc(NC(=O)Cn2c(=O)oc3cc(S(=O)(=O)N4CC(C)CC(C)C4)ccc32)c1 (stereo unspecified),83*,-17,-1,-15,0,-7
Cc1ccc(-c2noc(CN(C(=O)C(c3ccccc3)c3ccccc3)C(C)C)n2)cc1,22,-1,-16,4,2,2
